Results taken from ChEMBL document CHEMBL1649446, “Comparative antipneumococcal activities of sulopenem and other drugs” (2009).

Experiments:
Type in all cases: functional
[1] = test system: Streptococcus pneumoniae; test: Antimicrobial activity against Streptococcus pneumoniae isolate 1384 by agar dilution method
Method in brief: (§1)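 Agar dilution MIC on Mueller-Hinton agar with 5% sheep blood, inocula 10^4 CFU/spot; amoxicillin-clavulanate combined 1:2; S. pneumoniae ATCC 49619 quality control each run.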

[2] = test system: Streptococcus pneumoniae; test: Antimicrobial activity against Streptococcus pneumoniae isolate 1394 by agar dilution method
[3] = test system: Streptococcus pneumoniae; test: Antimicrobial activity against Streptococcus pneumoniae isolate 3282 by agar dilution method
[4] = test system: Streptococcus pneumoniae; test: Antimicrobial activity against Streptococcus pneumoniae 3 by time-kill analysis
Method in brief: (§2)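 Time-kill in cation-adjusted Mueller-Hinton broth with 5% lysed horse blood; inocula 5 × 105 to 5 × 10^6 CFU/ml; drugs at MIC, 2× and 4× MIC; 35°C shaking water bath; viable counts at 0, 3, 6, 12, 24 h. Bactericidal = ≥3 log10 CFU/ml (99.9%) drop from original inoculum; 90%/99%/99.9% killing scored per strain.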

[5] = test system: Streptococcus pneumoniae; test: Antimicrobial activity against Streptococcus pneumoniae 11 by time-kill analysis in presence of beta-lactamase inhibitor clavulanic acid
[6] = test system: Streptococcus pneumoniae; test: Antimicrobial activity against penicillin-susceptible Streptococcus pneumoniae by agar dilution method in presence of beta-lactamase inhibitor clavulanic acid
[7] = test system: Streptococcus pneumoniae; test: Antimicrobial activity against Streptococcus pneumoniae 6 by time-kill analysis; method in brief: as §2
[8] = test system: Streptococcus pneumoniae; test: Antimicrobial activity against Streptococcus pneumoniae 2 by time-kill analysis in presence of beta-lactamase inhibitor clavulanic acid
[9] = test system: Streptococcus pneumoniae; test: Antimicrobial activity against Streptococcus pneumoniae 12 by time-kill analysis in presence of beta-lactamase inhibitor clavulanic acid
[10] = test system: Streptococcus pneumoniae; test: Antimicrobial activity against Streptococcus pneumoniae isolate 2874 by agar dilution method; method in brief: as §1
[11] = test system: Streptococcus pneumoniae; test: Antimicrobial activity against Streptococcus pneumoniae 10 by time-kill analysis; method in brief: as §2
[12] = test system: Streptococcus pneumoniae; test: Antimicrobial activity against Streptococcus pneumoniae 19A by agar dilution method in presence of beta-lactamase inhibitor clavulanic acid
Method in brief: (§3)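 Agar dilution MIC on Mueller-Hinton agar with 5% sheep blood at 10^4 CFU/spot. Clavulanate combined with amoxicillin 1:2. Control S. pneumoniae ATCC 49619 included in each run. Penicillin categories: intermediate 0.125–1.0 μg/ml, resistant 2.0–16.0 μg/ml. MIC50/MIC90 taken across strain sets, including 45 drug-resistant serotype 19A isolates.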

[13] = test system: Streptococcus pneumoniae; test: Antimicrobial activity against Streptococcus pneumoniae isolate 3412 by agar dilution method; method in brief: as §1
[14] = test system: Streptococcus pneumoniae; test: Antimicrobial activity against Streptococcus pneumoniae isolate 3458 by agar dilution method
[15] = test system: Streptococcus pneumoniae; test: Antimicrobial activity against Streptococcus pneumoniae isolate 3481 by agar dilution method; method in brief: as §1
[16] = test system: Streptococcus pneumoniae; test: Antimicrobial activity against penicillin-resistant Streptococcus pneumoniae by agar dilution method; method in brief: as §1
[17] = test system: Streptococcus pneumoniae; test: Antimicrobial activity against Streptococcus pneumoniae 7 by time-kill analysis in presence of beta-lactamase inhibitor clavulanic acid
[18] = test system: Streptococcus pneumoniae; test: Antimicrobial activity against Streptococcus pneumoniae isolate 1147 by agar dilution method; method in brief: as §1
[19] = test system: Streptococcus pneumoniae; test: Antimicrobial activity against Streptococcus pneumoniae 8 by time-kill analysis in presence of beta-lactamase inhibitor clavulanic acid
[20] = test system: Streptococcus pneumoniae; test: Antimicrobial activity against Streptococcus pneumoniae 19A by agar dilution method; method in brief: as §1
[21] = test system: Streptococcus pneumoniae; test: Antimicrobial activity against Streptococcus pneumoniae 4 by time-kill analysis; method in brief: as §2
[22] = test system: Streptococcus pneumoniae; test: Antimicrobial activity against Streptococcus pneumoniae isolate 3374 by agar dilution method; method in brief: as §1
[23] = test system: Streptococcus pneumoniae; test: Antimicrobial activity against Streptococcus pneumoniae isolate 33 by agar dilution method; method in brief: as §1
[24] = test system: Streptococcus pneumoniae; test: Antimicrobial activity against Streptococcus pneumoniae isolate 3587 by agar dilution method
[25] = test system: Streptococcus pneumoniae; test: Antimicrobial activity against Streptococcus pneumoniae isolate 2688 by agar dilution method; method in brief: as §1
[26] = test system: Streptococcus pneumoniae; test: Antimicrobial activity against Streptococcus pneumoniae 1 by time-kill analysis
Method in brief: as §2, with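 “12 and” for “12,”, “if” for “=”, “reduction” for “drop”, “90% and 99%” for “90%/99%/99.9%”, “also scored.” for “scored per strain.”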

[27] = test system: Streptococcus pneumoniae; test: Antimicrobial activity against Streptococcus pneumoniae isolate 3681 by agar dilution method; method in brief: as §1
[28] = test system: Streptococcus pneumoniae; test: Antimicrobial activity against Streptococcus pneumoniae isolate 2880 by agar dilution method; method in brief: as §1
[29] = test system: Streptococcus pneumoniae; test: Antimicrobial activity against penicillin-intermediate Streptococcus pneumoniae by agar dilution method in presence of beta-lactamase inhibitor clavulanic acid; method in brief: as §3
[30] = test system: Streptococcus pneumoniae; test: Antimicrobial activity against Streptococcus pneumoniae 3 by time-kill analysis in presence of beta-lactamase inhibitor clavulanic acid
[31] = test system: Streptococcus pneumoniae; test: Antimicrobial activity against Streptococcus pneumoniae 10 by time-kill analysis in presence of beta-lactamase inhibitor clavulanic acid
[32] = test system: Streptococcus pneumoniae; test: Antimicrobial activity against Streptococcus pneumoniae 5 by time-kill analysis in presence of beta-lactamase inhibitor clavulanic acid
[33] = test system: Streptococcus pneumoniae; test: Antimicrobial activity against Streptococcus pneumoniae isolate 1146 by agar dilution method; method in brief: as §1
[34] = test system: Streptococcus pneumoniae; test: Antimicrobial activity against Streptococcus pneumoniae isolate 1564 by agar dilution method
[35] = test system: Streptococcus pneumoniae; test: Antimicrobial activity against Streptococcus pneumoniae isolate 3260 by agar dilution method
[36] = test system: Streptococcus pneumoniae; test: Antimicrobial activity against Streptococcus pneumoniae isolate 3346 by agar dilution method
[37] = test system: Streptococcus pneumoniae; test: Antimicrobial activity against Streptococcus pneumoniae 9 by time-kill analysis in presence of beta-lactamase inhibitor clavulanic acid
[38] = test system: Streptococcus pneumoniae; test: Antimicrobial activity against Streptococcus pneumoniae isolate 4755 by agar dilution method; method in brief: as §1
[39] = test system: Streptococcus pneumoniae; test: Antimicrobial activity against penicillin-resistant Streptococcus pneumoniae by agar dilution method in presence of beta-lactamase inhibitor clavulanic acid; method in brief: as §3
[40] = test system: Streptococcus pneumoniae; test: Antimicrobial activity against Streptococcus pneumoniae isolate 1397 by agar dilution method; method in brief: as §1
[41] = test system: Streptococcus pneumoniae; test: Antimicrobial activity against Streptococcus pneumoniae isolate 24 by agar dilution method
[42] = test system: Streptococcus pneumoniae; test: Antimicrobial activity against Streptococcus pneumoniae isolate 2686 by agar dilution method; method in brief: as §1
[43] = test system: Streptococcus pneumoniae; test: Antimicrobial activity against Streptococcus pneumoniae 4 by time-kill analysis in presence of beta-lactamase inhibitor clavulanic acid
[44] = test system: Streptococcus pneumoniae; test: Antimicrobial activity against Streptococcus pneumoniae 8 by time-kill analysis; method in brief: as §2
[45] = test system: Streptococcus pneumoniae; test: Antimicrobial activity against Streptococcus pneumoniae 7 by time-kill analysis; method in brief: as §2
[46] = test system: Streptococcus pneumoniae; test: Antimicrobial activity against Streptococcus pneumoniae isolate 1055 by agar dilution method
[47] = test system: Streptococcus pneumoniae; test: Antimicrobial activity against Streptococcus pneumoniae 5 by time-kill analysis
Method in brief: as §2, with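 “12 and” for “12,”, “if” for “=”, “reduction” for “drop”, “90% and 99%” for “90%/99%/99.9%”, “also scored.” for “scored per strain.”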

[48] = test system: Streptococcus pneumoniae; test: Antimicrobial activity against Streptococcus pneumoniae isolate 3275 by agar dilution method; method in brief: as §1
[49] = test system: Streptococcus pneumoniae; test: Antimicrobial activity against penicillin-intermediate Streptococcus pneumoniae by agar dilution method
[50] = test system: Streptococcus pneumoniae; test: Antimicrobial activity against Streptococcus pneumoniae 11 by time-kill analysis; method in brief: as §2
[51] = test system: Streptococcus pneumoniae; test: Antimicrobial activity against Streptococcus pneumoniae 2 by time-kill analysis; method in brief: as §2
[52] = test system: Streptococcus pneumoniae; test: Antimicrobial activity against Streptococcus pneumoniae isolate 37 by agar dilution method; method in brief: as §1
[53] = test system: Streptococcus pneumoniae; test: Antimicrobial activity against Streptococcus pneumoniae 12 by time-kill analysis; method in brief: as §2
[54] = test system: Streptococcus pneumoniae; test: Antimicrobial activity against Streptococcus pneumoniae isolate 3791 by agar dilution method; method in brief: as §1
[55] = test system: Streptococcus pneumoniae; test: Antimicrobial activity against Streptococcus pneumoniae isolate 1424 by agar dilution method; method in brief: as §1
[56] = test system: Streptococcus pneumoniae; test: Antimicrobial activity against Streptococcus pneumoniae isolate 3263 by agar dilution method
[57] = test system: Streptococcus pneumoniae; test: Antimicrobial activity against Streptococcus pneumoniae isolate 2617 by agar dilution method; method in brief: as §1
[58] = test system: Streptococcus pneumoniae; test: Antimicrobial activity against Streptococcus pneumoniae isolate 3455 by agar dilution method
[59] = test system: Streptococcus pneumoniae; test: Antimicrobial activity against penicillin-susceptible Streptococcus pneumoniae by agar dilution method
[60] = test system: Streptococcus pneumoniae; test: Antimicrobial activity against Streptococcus pneumoniae 9 by time-kill analysis
Method in brief: as §2, with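 “12 and” for “12,”, “if” for “=”, “reduction” for “drop”, “90% and 99%” for “90%/99%/99.9%”, “also scored.” for “scored per strain.”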

[61] = test system: Streptococcus pneumoniae; test: Antimicrobial activity against Streptococcus pneumoniae 1 by time-kill analysis in presence of beta-lactamase inhibitor clavulanic acid
[62] = test system: Streptococcus pneumoniae; test: Antimicrobial activity against Streptococcus pneumoniae 6 by time-kill analysis in presence of beta-lactamase inhibitor clavulanic acid
[63] = test system: Streptococcus pneumoniae; test: Antimicrobial activity against Streptococcus pneumoniae isolate 4747 by agar dilution method; method in brief: as §1

CC1(C)S[C@@H]2[C@H](NC(=O)[C@H](N)c3ccc(O)cc3)C(=O)N2[C@H]1C(=O)O [AMOXICILLIN]
16 µg/mL: MIC [25]
0.03 µg/mL: MIC50 [6] | MIC90 [6] | MIC [8] | MIC [26] | MIC [51] | MIC50 [59] | MIC90 [59] | MIC [61]
1 µg/mL: MIC [9] | MIC [22] | MIC [24] | MIC90 [29] | MIC [48] | MIC90 [49] | MIC [53] | MIC [57]
0.5 µg/mL: MIC [4] | MIC [10] | MIC [30]
8 µg/mL: MIC [2] | MIC50 [12] | MIC90 [12] | MIC [14] | MIC [15] | MIC90 [16] | MIC50 [20] | MIC90 [20] | MIC [32] | MIC [35] | MIC [36] | MIC [42] | MIC [47] | MIC [55] | MIC [58] | MIC [63]
0.125 µg/mL: MIC [28]
0.06 µg/mL: MIC [11] | MIC [31]
4 µg/mL: MIC [1] | MIC [3] | MIC [13] | MIC [18] | MIC [33] | MIC [34] | MIC [38] | MIC90 [39] | MIC [40] | MIC [46]
2 µg/mL: MIC [5] | MIC50 [16] | MIC [17] | MIC [19] | MIC [21] | MIC [23] | MIC [27] | MIC50 [39] | MIC [41] | MIC [43] | MIC [44] | MIC [45] | MIC [50] | MIC [52] | MIC [54] | MIC [56]
0.25 µg/mL: MIC [7] | MIC50 [29] | MIC [37] | MIC50 [49] | MIC [60] | MIC [62]
